Test results: ChEMBL document CHEMBL1629413, “Hirsutalins A-H, eunicellin-based diterpenoids from the soft coral Cladiella hirsuta” (J Nat Prod, 2010)

Experiments:
[1] = Cytotoxicity against human Hep3B cells by MTT assay; format: functional, cell-based, Hep 3B2
In short: (§1)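 Tumor cell lines from ATCC. Viability measured by MTT colorimetric method in duplicate, with doxorubicin as positive control. Read-out reported as IC50.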

[2] = tested on: Ca9-22; test: Cytotoxicity against human Ca9-22 cells by MTT assay; format: functional, cell-based; in short: as §1
[3] = tested on: A549; test: Cytotoxicity against human A549 cells by MTT assay; format: functional, cell-based; in short: as §1
[4] = tested on: RAW264.7; test: Antiinflammatory activity in mouse RAW264.7 cells assessed as accumulation of LPS-induced iNOS at 10 uM by immunoblot analysis; format: functional
In short: (§2)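 RAW264.7 macrophages (ATCC) stimulated with LPS, with test compound at 10 μM. iNOS and COX-2 protein levels measured by western blotting. Levels expressed as % of cells treated with LPS alone.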

[5] = tested on: RAW264.7; test: Antiinflammatory activity in mouse RAW264.7 cells assessed as accumulation of LPS-induced COX-2 at 10 uM by immunoblot analysis; format: functional; in short: as §2
[6] = tested on: MDA-MB-231; test: Cytotoxicity against human MDA-MB-231 cells by MTT assay; format: functional, cell-based; in short: as §1
[7] = tested on: HepG2; test: Cytotoxicity against human HepG2 cells by MTT assay; format: functional, cell-based; in short: as §1
[8] = tested on: MCF7; test: Cytotoxicity against human MCF7 cells by MTT assay; format: functional, cell-based; in short: as §1

C=C1C[C@H]2O[C@H]([C@@H]3[C@@H]([C@@H](C)COC(=O)CCC)CC=C(C)[C@@H]32)[C@](C)(OC(=O)[C@H](O)CC)CC[C@@H]1O [HIRSUTALIN A]
IC50 [1]: 29 µM
IC50 [2]: 35 µM
IC50 [3]: 28 µM

C=C1CC[C@H]([C@@H](C)COC(C)=O)[C@@H]2[C@H]1[C@H]1CC(=C)[C@@H](O)CC(OC(=O)C(CC)OC(=O)CCC)[C@@](C)(O)[C@@H]2O1 (some centres not stated) [HIRSUTALIN B]
Activity [4]: 6.8%
Activity [5]: 49%

C=C1CC[C@H]([C@@H](C)CO)[C@@H]2[C@H]1[C@H]1CC(=C)[C@@H](O)CC[C@@](C)(OC(=O)C(CC)OC(=O)CCC)[C@@H]2O1 (some centres not stated) [HIRSUTALIN C]
Activity [4]: 43.6%

C=C1CC[C@H]([C@@H](C)CO)[C@@H]2[C@H]1[C@H]1CC(=C)[C@@H](O)CC[C@@](C)(OC(=O)C(CC)OC(C)=O)[C@@H]2O1 (some centres not stated) [HIRSUTALIN D]
Activity [4]: 3.3%

CCCC(=O)O[C@]1(C)CC[C@H](O)[C@@](C)(O)C[C@H]2O[C@@H]1[C@H]1[C@@H]2C(C)=CC[C@@H]1C(C)C [HIRSUTALIN E]
IC50 [1]: 14 µM
IC50 [2]: 34 µM
IC50 [6]: 41 µM
IC50 [7]: 4.7 µM
IC50 [8]: 35 µM
IC50 [3]: 34 µM

C=C1CC[C@H]([C@@H](C)CO)[C@@H]2[C@H]1C(=O)C[C@@](C)(O)[C@H]1CC[C@@](C)(OC(=O)C(CC)OC(=O)CCC)[C@@H]2O1 (some centres not stated) [HIRSUTALIN F]
IC50 [1]: 29 µM
IC50 [7]: 29 µM
IC50 [8]: 32 µM

C=C1CC[C@H]([C@@H](C)COC(C)=O)[C@@H]2[C@H]1[C@H]1C[C@](C)(O)[C@@H](O)CC[C@@](C)(OC(=O)CCC)[C@@H]2O1 [HIRSUTALIN H]
Activity [4]: 32.3%
